Test results as given in ChEMBL document CHEMBL2203063, “Azo-reductase activated budesodine prodrugs for colon targeting” (Bioorg Med Chem Lett, 2012).

How the values were obtained:
[1] = Prodrug conversion in buffer assessed as half life of cyclization at pH 7 to 7.5; format: physicochemical
[2] = Prodrug conversion in buffer assessed as half life of cyclization at pH 3.44; format: physicochemical
[3] = Prodrug conversion in buffer assessed as half life of cyclization at pH 5.5; format: physicochemical
[4] = Prodrug conversion in buffer assessed as half life of cyclization at pH 5; format: physicochemical
[5] = Prodrug conversion in buffer assessed as half life of cyclization at pH 2.5; format: physicochemical
[6] = Chemical stability in simulated doudenal juice up to 24 hrs; format: physicochemical
Procedure, shortened: (§1)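 Prodrug incubated in simulated duodenal or gastric juice at 37 °C and followed for up to 24 h to see whether it stays intact.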

[7] = Chemical stability in simulated gastric juice up to 24 hrs; format: physicochemical; conditions: simulated gi fluid; procedure, shortened: as §1
[8] = Prodrug conversion assessed as Clostridium perfringes azoreductase-mediated budesonide formation at pH 7.4; format: ADME; conditions: clostridium perfringens
Procedure, shortened: (§2)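 Prodrugs incubated anaerobically with a suspension of azoreductase-producing Clostridium perfringens at 37 °C, pH 7.4, sampled over 24 h. Progress curves tracked loss of prodrug and appearance of budesonide and linker byproducts (the dihydroquinolone or 3,3-dimethyl-1,3-dihydro-indol-2-one). Assay conditions follow the group's earlier method.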

[9] = Prodrug conversion assessed as Clostridium perfringes azoreductase-mediated reduction after 6 hrs at pH 7.4; format: ADME; conditions: clostridium perfringens, pH 7.4, 6 h; procedure, shortened: as §2
[10] = Drug metabolism assessed as Clostridium perfringes azoreductase-mediated hydrolysis at pH 7.4; format: ADME; conditions: clostridium perfringens
[11] = Drug metabolism assessed as Clostridium perfringes azoreductase-mediated hydrazine formation at pH 7.4 by HPLC analysis; format: ADME; conditions: clostridium perfringens
[12] = Drug metabolism assessed as Clostridium perfringes azoreductase-mediated hydrazine reoxidation to parent azo compound formation at pH 7.4 by HPLC analysis; format: ADME; conditions: clostridium perfringens
[13] = Drug metabolism assessed as Clostridium perfringes azoreductase-mediated cyclization to dihydroquinolone at pH 7.4; format: ADME; conditions: clostridium perfringens; procedure, shortened: as §2

Row | SMILES | t1/2 [1] [min] | t1/2 [2] [min] | t1/2 [3] [min] | t1/2 [4] [min] | t1/2 [5] [min] | Stability [6] | Stability [7] | Drug metabolism [8] | Drug metabolism [9] | Drug metabolism [10] | Drug metabolism [11] | Drug metabolism [12] | Drug metabolism [13]
1 | CCCC1O[C@@H]2C[C@H]3[C@@H]4CCC5=CC(=O)C=C[C@]5(C)[C@H]4[C@@H](O)C[C@]3(C)[C@]2(C(=O)COC(=O)CCc2ccccc2N)O1 (mixture of isomers) | 201 | 29.3 | 73.2 | 52.7 | 25.9 |  |  |  |  |  |  |  | 
2 | CCCC1O[C@@H]2C[C@H]3[C@@H]4CCC5=CC(=O)C=C[C@]5(C)[C@H]4[C@@H](O)C[C@]3(C)[C@]2(C(=O)COC(=O)CCc2ccccc2/N=N/c2ccc(O)c(C(=O)O)c2)O1 (mixture of isomers) |  |  |  |  |  | Stable | Stable | Active | Active | Not Active |  |  | 
3 | CCCC1O[C@@H]2C[C@H]3[C@@H]4CCC5=CC(=O)C=C[C@]5(C)[C@H]4[C@@H](O)C[C@]3(C)[C@]2(C(=O)COC(=O)CCc2ccccc2/N=N/c2ccc(C(=O)O)cc2)O1 (mixture of isomers) |  |  |  |  |  | Stable | Stable | Not Active | Not Active |  | Active | Active | 
4 | CCCC1O[C@@H]2C[C@H]3[C@@H]4CCC5=CC(=O)C=C[C@]5(C)[C@H]4[C@@H](O)C[C@]3(C)[C@]2(C(=O)COC(=O)C(C)(C)c2ccccc2/N=N/c2ccc(O)c(C(=O)O)c2)O1 (mixture of isomers) |  |  |  |  |  | Stable | Stable | Active | Active |  |  |  | Active
